Fewer inactive variants are shown than the library holds. Some results are limits rather than exact numbers.

Consider 167 variants from the RNAGym collection of RNA variant scans (doi:10.1126/science.aae0568).

To fix the notation:
B1: tRNA (parent)
chain: GUUCCGUUGGCGUAAUGGUAACGCGUCUCCCUCCUAAGGAGAAGACUGCGGGUUCGAGUCCCGUACGGAACG

Variants of B1 are the subject of this series. In words: yeast fitness relative to wild type (ratio to wild type); higher = fitter; tRNA-Arg(CCU), competitive growth, 37 C, YPD. In a few lines:
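Variants of the tRNA-Arg(CCU) gene were chemically synthesised with a 3% per-site mutation rate across 69 sites and placed at the native genomic locus in Saccharomyces cerevisiae. Six parallel replicates of the pooled strains were competed in YPD at 37°C for 24 hours, and gene amplicons from the start and end populations were read by 100-nucleotide paired-end sequencing. Darwinian fitness relative to wild type was derived from changes in genotype frequencies. Genotypes required ≥ 100 starting reads, and estimates < 0.5 were set to 0.5.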
On to G23C U32A A69C, for which the yeast fitness was at most 0.5.
The same measure for G9C: 0.853; for C24G A40C A69C: at most 0.5; for C11G C49U G58C C61A A65U: at most 0.5.
With A14G A20C A21U U28C the figure was at most 0.5; with G25C C31G C34G C61U A69U, at most 0.5; with G12A G18U G39A, at most 0.5.
The same measure for C29U A43U C46A: 0.76; for G9C U26A: 0.613.
With U7G C27G U28G U59C, the yeast fitness is at most 0.5.
The same measure for A14U G23C: 0.508.
With C11A C24U U32A U35C C55G the figure was at most 0.5; with C22A C66A G67A, at most 0.5; with A14C A36U G68A, at most 0.5.
With C5G A14G G63C the figure was at most 0.5.
C33U G67C: the yeast fitness worked out at 0.839.
As to U2A C24G A42U, the yeast fitness amounted to 0.812.
With A20G A45G the figure was 0.992.
The same measure for C27G A42G A69U: at most 0.5; for U16C A21G A40G A57C: at most 0.5.
Consider A20C G50A G68A, for which the yeast fitness is at most 0.5.
Turning to A14G A21G C22U C27U A45C G48C C61G, the yeast fitness was at most 0.5.
The same measure for C46G C62G G67U: 0.542; for C5U G18C A65U: 0.601.
With A14C C55A G58A the figure was 0.55; with C55A, 0.656; with U8A C29U G51C G67A, 0.536.
With U26C C29G U35C the figure was at most 0.5.
Take C4A A40U G52C C60G: the yeast fitness came to 0.552.
With C22G G44C U53A the figure was at most 0.5.
The same measure for G9A C11U A37G A45C: 0.603.
The same measure for U3A G9A A20G: 0.665; for G12C U28A G56A A57C: at most 0.5; for U2A A20G C29A A45U: 0.538.
For C11A A43U G48C C60G, the yeast fitness is at most 0.5.
For U3C G10C C30U U54A, the yeast fitness was at most 0.5.
The same measure for C24A G25A U47C: at most 0.5.
The same measure for C5A U32G C49G: at most 0.5.
For C4G C5U G25C G68A, the yeast fitness was at most 0.5.
For the variant U7A C30A A70U, the yeast fitness was determined as 0.601.
The same measure for A14C C27U A43C: at most 0.5.
Turning to G9C U19C G23C U59A G68C, the yeast fitness is 0.548.
With C5U C22G C30U C33G A69G the figure was 0.552; with C31G G51C G56A U64A, at most 0.5; with C4U C55G A65G C66G, at most 0.5.
With C30U A36C the figure was 0.566; with A37G A40G A43G G52C U59G, at most 0.5; with C34G C46U, 0.616.
The same measure for G50C G58C: 0.722; for G12A A36C G41C: at most 0.5; for C4A U47A: 0.857.
As to U7C U32C U53C, the yeast fitness is 0.536.
The same measure for G23A C30U C66U: at most 0.5; for A21G G25C A65G: 0.751; for U2C A20C: 0.98.
With U16C A43U G48C C60G the figure was at most 0.5.
As to G6A C27A C60A U64A, the yeast fitness was at most 0.5.
With A37G C66G the figure was 0.692; with U2G U3G C11U G52C C55G A70G, at most 0.5.
With U2A U32C C33A G51C G68A the figure was at most 0.5.
The same measure for C31U A40U A70U: 0.7; for C11U G52C A69G: at most 0.5.
Consider C27A G56A A65U C66A, for which the yeast fitness was at most 0.5.
With A36U G50A A69U the figure was at most 0.5; with U3C G12C A37U G51A C62U G63A, at most 0.5.
The same measure for C22G C31G: 0.745.
For C5G A43G A69U, the yeast fitness stood at 0.762.
The same measure for A20C C24U C34G: 0.506; for C4G G10A A69U: 0.625; for U3G G48A: 0.856.
With A20C C29U U54C the figure was at most 0.5.
For U7G A43U C46A, the yeast fitness is 0.603.
The same measure for G18A C31A G56C: at most 0.5.
With G6C C11G C61U the figure was at most 0.5; with U2A A20G, 0.838.
The same measure for G10U A14U: at most 0.5; for U2C G25C A43U: 0.624.
As to A15G C30U A70C, the yeast fitness was found to be 0.615.
For U3C A42U, the yeast fitness stood at 0.9.
In the case of C4A U16C G17A A69U, the yeast fitness was at most 0.5.
The same measure for C5G G9C A42G C49U U54C: 0.533.
With C22U A42G A45C the figure was at most 0.5.
With C11U C22G A42G U59C the figure was at most 0.5.
U8C C31A G52C A65U: the yeast fitness is at most 0.5.
With U2C G18C C55G C61G the figure was 0.541.
The same measure for C11G A21U A36U: at most 0.5; for A40C G41C G67C: at most 0.5; for U13G G58C C62U A70U: at most 0.5.
With C34U G48C the figure was 0.674.
As to G39C C62A U64A, the yeast fitness is at most 0.5.
G48C C61G: the yeast fitness turned out to be 0.629.
As to G25C G68A, the yeast fitness turned out to be 0.817.
The same measure for U3C U13A A40C: at most 0.5; for C11G A20G C24U C31G: at most 0.5.
With A37G A43U the figure was 0.631.
With U19A C29A G67A the figure was at most 0.5; with G23U A43G, 0.758; with G6A A21G A37C A57C, at most 0.5.
For the variant A15G U26C G63A, the yeast fitness was at most 0.5.
In the case of G10A G18A C46A, the yeast fitness amounted to 0.539.
The same measure for C4U C5U C27G C31G: at most 0.5; for A21G G39C C62U: at most 0.5.
Consider A15C C60A C62U, for which the yeast fitness is at most 0.5.
The same measure for G12A C33G C46U G50C: 0.595; for U32C A42U G44C U54A: at most 0.5.
For C5G A14G G17A A20G U32C G56C C60G, the yeast fitness was at most 0.5.
The same measure for C60G G63C: at most 0.5; for U28G C31U C49G: at most 0.5; for U13A A21U C22G C31A G50A: at most 0.5.
The same measure for C5U C11U A36U C60A: at most 0.5; for C62A C66A: 0.51; for C4U U16C: 1.02.
The same measure for G12C G18C C27A G38C C49G: at most 0.5; for U13C A37U C62A: at most 0.5; for A15G C46G C55U: at most 0.5.
On to U8C G9A A20C, for which the yeast fitness was found to be 0.772.
On to U13C G56A C66U, for which the yeast fitness stood at 0.696.
With U7C A43C A57G U59C A70G the figure was at most 0.5.
With G38C C49G G50C C61U the figure was 0.555; with C4G U7A G9A C11U C30G C62A, 0.628.
The same measure for U7G U8A U32C G51C C60U C61U C62U: 0.599.
Consider A15C C27G C30U C46A, for which the yeast fitness turned out to be 0.542.
Consider C34U U47A A70U, for which the yeast fitness was 0.534.
With C22G C31A U47C C49G G63C A69U the figure was at most 0.5; with G10A C11A A20U C66G, at most 0.5.
The same measure for G23A G67C: 0.86; for C49U C66G: 0.752; for G17A A21C U32C: at most 0.5.
The same measure for C29G C31G U59A A69G: at most 0.5; for C11A C27G U32C C33U C62U A65G: at most 0.5; for U2C A43U G50A U54G G68C: at most 0.5.
On to C24U A37G A45U, for which the yeast fitness was 0.562.
With A45G C60A the figure was 0.632.
With A14G C22U C49A the figure was at most 0.5; with G18A U19A G51C U64C, at most 0.5.
As to C11G C49U A70G, the yeast fitness was 0.573.
The same measure for C5G A20U U54A: at most 0.5; for C27U C62U: 1.01; for U28C C55A: 0.564.
The same measure for C5U C11G C31U G41C U54G: 0.746; for C31G A65C C66U: at most 0.5; for C11U C33A C34G: 0.526.
Take C27A C30U C33G A37C A57U: the yeast fitness was at most 0.5.
The same measure for G56C U59A A65G: 0.571; for C5G U47C C61G: 0.519; for G10A A40U G52C: at most 0.5.
With G12A C30A the figure was 0.915; with C27G A36C A42U C66U, at most 0.5.
The same measure for C11G A21U U35A: at most 0.5; for C11U C24G A70U: 0.557; for C5G C11G A70U: at most 0.5.
Regarding G6C C49U, the yeast fitness worked out at 0.965.
The same measure for G6C A14C C24U C27G C29A A70G: at most 0.5; for C11U U19A C61U G68A: at most 0.5.
The same measure for U3C A40C A45C: 0.502; for A21G G23A G58C: 0.537.
With G41A G63A A70C the figure was 0.753; with G23A C55U G58A, at most 0.5; with G23A A43G A70U, 0.648.
Take U26C C46G C62G G67U: the yeast fitness was at most 0.5.
C22U A36G G51A C66U: the yeast fitness amounted to 0.588.
With U26A G58A the figure was 0.928.
With G41C C62U the figure was 0.802.
In the case of C5G U7C U8A, the yeast fitness worked out at 0.56.
With C27U C33U A36U G63C the figure was 0.541.
With G12A C24A A36C A70C the figure was at most 0.5; with C46U C60A A70U, 0.585.
